Source: ChEMBL document CHEMBL1124968, “Synthesis and biological activity of new HMG-CoA reductase inhibitors. 2. Derivatives of 7-(1H-pyrrol-3-yl)-substituted-3,5-dihydroxyhept-6(E)-enoic (-heptanoic) acids” (J Med Chem, 1990)

Tests used:
[1] = system: Rattus norvegicus; experiment: Inhibition of hepatic cholesterol de novo synthesis in male rats after po administration; values are per cent of control
[2] = molecular target: T1, 3-hydroxy-3-methylglutaryl-coenzyme A reductase (Rattus norvegicus) (UniProt P51639); experiment: In vitro inhibition of solubilized, partially purified rat liver HMG-CoA reductase relative to mevinolin
T1 sequence (whole entry): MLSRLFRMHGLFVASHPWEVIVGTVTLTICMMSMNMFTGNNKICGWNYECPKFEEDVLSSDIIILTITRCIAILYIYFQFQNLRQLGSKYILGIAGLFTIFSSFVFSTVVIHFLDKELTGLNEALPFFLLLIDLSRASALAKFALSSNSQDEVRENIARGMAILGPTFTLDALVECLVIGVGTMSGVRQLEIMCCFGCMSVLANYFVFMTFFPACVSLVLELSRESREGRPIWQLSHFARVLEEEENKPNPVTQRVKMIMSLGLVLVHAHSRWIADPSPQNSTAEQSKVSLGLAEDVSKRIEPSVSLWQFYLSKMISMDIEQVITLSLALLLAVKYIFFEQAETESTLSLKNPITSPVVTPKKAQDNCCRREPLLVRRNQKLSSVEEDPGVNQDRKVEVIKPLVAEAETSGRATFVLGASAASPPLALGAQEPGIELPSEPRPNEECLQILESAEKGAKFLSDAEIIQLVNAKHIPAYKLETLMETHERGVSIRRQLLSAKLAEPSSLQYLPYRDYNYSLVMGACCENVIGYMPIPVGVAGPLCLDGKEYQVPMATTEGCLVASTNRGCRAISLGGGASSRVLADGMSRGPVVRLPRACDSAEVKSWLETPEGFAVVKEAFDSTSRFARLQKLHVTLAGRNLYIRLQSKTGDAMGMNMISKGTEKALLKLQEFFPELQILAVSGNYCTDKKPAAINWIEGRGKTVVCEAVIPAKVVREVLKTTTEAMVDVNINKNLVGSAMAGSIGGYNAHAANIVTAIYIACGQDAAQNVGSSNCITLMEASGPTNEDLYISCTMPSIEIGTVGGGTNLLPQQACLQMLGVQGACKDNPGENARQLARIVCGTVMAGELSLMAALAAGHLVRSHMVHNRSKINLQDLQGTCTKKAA

[3] = molecular target: T2, 3-hydroxy-3-methylglutaryl-coenzyme A reductase (Homo sapiens) (UniProt P04035); experiment: Inhibition of cellular HMG-CoA reductase in cultures of hepatic cells (HEP G2, a human hepatoma cell line) relative to mevinolin; type: cell-based
T2 sequence (whole entry): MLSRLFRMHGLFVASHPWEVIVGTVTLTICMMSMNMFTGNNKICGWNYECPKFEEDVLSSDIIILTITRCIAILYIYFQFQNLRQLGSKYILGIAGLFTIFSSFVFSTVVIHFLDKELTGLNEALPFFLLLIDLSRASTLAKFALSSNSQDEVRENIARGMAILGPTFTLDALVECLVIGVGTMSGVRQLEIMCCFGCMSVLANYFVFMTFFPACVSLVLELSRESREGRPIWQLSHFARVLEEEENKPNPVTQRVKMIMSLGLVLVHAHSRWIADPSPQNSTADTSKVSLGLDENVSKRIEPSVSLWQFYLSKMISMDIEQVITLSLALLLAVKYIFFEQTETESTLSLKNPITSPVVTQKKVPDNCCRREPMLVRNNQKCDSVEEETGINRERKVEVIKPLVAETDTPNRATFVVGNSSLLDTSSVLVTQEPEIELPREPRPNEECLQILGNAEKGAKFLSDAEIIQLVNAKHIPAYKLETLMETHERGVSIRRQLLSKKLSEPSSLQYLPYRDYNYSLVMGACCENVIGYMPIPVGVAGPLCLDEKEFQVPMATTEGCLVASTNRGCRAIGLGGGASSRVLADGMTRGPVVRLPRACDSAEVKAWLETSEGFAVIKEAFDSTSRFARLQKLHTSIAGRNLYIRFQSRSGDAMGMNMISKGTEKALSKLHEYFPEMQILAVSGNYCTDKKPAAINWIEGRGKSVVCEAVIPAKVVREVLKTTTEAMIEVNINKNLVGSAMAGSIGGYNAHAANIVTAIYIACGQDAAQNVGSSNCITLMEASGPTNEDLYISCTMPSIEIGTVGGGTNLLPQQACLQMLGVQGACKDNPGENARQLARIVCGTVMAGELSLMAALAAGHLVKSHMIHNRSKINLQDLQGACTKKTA
Summary of the method: (§1)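 HEP G2 human hepatoma cells in culture; cellular HMG-CoA reductase inhibition read as reduced incorporation of sodium [14C]acetate into cholesterol; IC50 values varied somewhat between cell batches. Assay system as in the preceding paper.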

[4] = molecular target: T3, 3-hydroxy-3-methylglutaryl-coenzyme A reductase (Rattus norvegicus, UniProt P51639); experiment: In vitro inhibition of HMG-CoA reductase of rat liver
T3 sequence (P51639 whole entry): T1 sequence (whole entry)

[5] = molecular target: T4, 3-hydroxy-3-methylglutaryl-coenzyme A reductase (Homo sapiens, UniProt P04035); experiment: Inhibition of cellular HMG-CoA reductase in cultures of hepatic cells (HEP G2, a human hepatoma cell line); type: cell-based
T4 sequence (P04035 whole entry): T2 sequence (whole entry)
Summary of the method: as §1

[6] = system: Oryctolagus cuniculus; experiment: Percent decrease in total plasma cholesterol in rabbit was determined after oral administration of a dose of 10 mg/kg for 6 days; type: functional; set-up: scale not given: the % may be the effect or the level left
Summary of the method: (§2)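 Normally fed normolipemic rabbits given oral doses repeatedly (20 mg/kg for 10 days, n = 6; 10 mg/kg for 6 days, n = 4); total plasma cholesterol decrease expressed as percent.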

[7] = system: Rattus norvegicus; experiment: Inhibition of hepatic cholesterol de novo synthesis in male rats after po administration, relative to mevinolin; type: functional
Summary of the method: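 Male rats dosed orally. […] Dose 5 mg/kg bw for lactone form, optically pure; 10 mg/kg bw for racemic sodium salts. Potency expressed against optically pure mevinolin tested under the same conditions.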

[8] = system: Canis familiaris; experiment: Percent decrease in plasma LDL-cholesterol in dog was determined after oral administration of a dose of 20 mg/kg for 14 days; type: functional, Canis lupus familiaris; set-up: scale not given: the % may be the effect or the level left
Summary of the method: (§3)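 Normally fed male beagle dogs (n = 4) given drug orally each day (20 mg/kg for 14 days or 10 mg/kg for 19 days); plasma LDL- and HDL-cholesterol followed as percent change.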

[9] = system: Canis familiaris; experiment: Percent increase in plasma HDL-cholesterol in dog was determined after oral administration of a dose of 20 mg/kg for 14 days; type: functional, Canis lupus familiaris
Summary of the method: as §3

[10] = system: Oryctolagus cuniculus; experiment: Percent decrease in total plasma cholesterol in rabbit was determined after oral administration of a dose of 20 mg/kg for 10 days; type: functional; set-up: scale not given: the % may be the effect or the level left
Summary of the method: as §2

[11] = system: Canis familiaris; experiment: Percent decrease in plasma LDL-cholesterol in dog was determined after oral administration of a dose of 10 mg/kg for 19 days; type: functional, Canis lupus familiaris; set-up: scale not given: the % may be the effect or the level left
Summary of the method: as §3

[12] = system: Canis familiaris; experiment: Percent increase in plasma HDL-cholesterol in dog was determined after oral administration of a dose of 10 mg/kg for 19 days; type: functional, Canis lupus familiaris
Summary of the method: as §3

[13] = system: Rattus norvegicus; experiment: Inhibition of hepatic cholesterol de novo synthesis in male rats after po administration,; values are per cent of control

Relative potency [2] | Relative potency [3] | IC50 [4] | IC50 [5] | Compound | further results
– | – | – | – | CC(C)c1c(/C=C/[C@@H](O)C[C@@H](O)CC(=O)[O-])c(-c2ccc(F)cc2)cn1-c1ccccc1.[Na+] | level, % of control [1]: 5.5%
149 | – | – | – | Cc1c(-c2ccc(F)cc2)c(CC[C@@H](O)C[C@@H](O)CC(=O)O)c(C(C)C)n1-c1ccccc1 (racemic) [listing 1 of 2 here] | –
2 | 1 | 330 nM | 6000 nM | Cc1c(/C=C/[C@@H](O)C[C@@H](O)CC(=O)O)c(-c2ccc(F)cc2)cn1C(C)C | –
12 | 47 | 69 nM | 106 nM | CC(C)c1c(/C=C/[C@H](O)C[C@@H](O)CC(=O)O)c(-c2ccc(F)cc2)cn1C1CCCCC1 | –
– | – | 5 nM | – | Cc1c(-c2ccc(F)cc2)c(CC[C@@H](O)C[C@@H](O)CC(=O)O)c(C(C)C)n1-c1ccccc1 (racemic) [listing 2 of 2 here] | –
42 | 2500 | – | – | CC(C)c1c(CC[C@@H](O)C[C@@H](O)CC(=O)O)c(-c2ccc(F)cc2)cn1C(C)C (racemic) | –
– | – | – | – | CC(C)c1c(CC[C@@H](O)C[C@@H](O)CC(=O)[O-])c(-c2ccc(F)cc2)cn1C1CCCCC1.[Na+] | level, % of control [1]: 6%
– | – | 9 nM | – | CC(C)c1c(CC[C@@H](O)C[C@@H](O)CC(=O)O)c(-c2ccc(F)cc2)cn1C(C)C [listing 1 of 2 here] | –
3 | 1 | 250 nM | 5000 nM | Cc1c(/C=C/[C@@H](O)C[C@@H](O)CC(=O)O)c(-c2ccc(F)cc2)c(C)n1-c1ccccc1 | –
– | – | 18 nM | 2 nM | CC(C)c1c(CC[C@@H](O)C[C@@H](O)CC(=O)[O-])c(-c2ccc(F)cc2)cn1C(C)C.[Na+] (racemic) | Activity [6]: 42%; Relative potency [7]: 156; level, % of control [1]: 9%
11 | 9 | 70 nM | 570 nM | Cc1c(CC[C@@H](O)C[C@@H](O)CC(=O)O)c(-c2ccc(F)cc2)c(C)n1-c1ccccc1 | –
9 | 19 | 100 nM | 270 nM | Cc1c(CC[C@@H](O)C[C@@H](O)CC(=O)O)c(-c2ccc(F)cc2)cn1C(C)C | –
85 | – | – | – | CC(C)c1c(CC[C@@H](O)C[C@@H](O)CC(=O)O)c(-c2ccc(F)cc2)cn1C(C)C [listing 2 of 2 here] | –
128 | > 500 | 6 nM | < 10 nM | CC(C)c1c(CCC(O)CC(O)CC(=O)[O-])c(-c2ccc(F)cc2)cn1-c1ccccc1.[Na+] (racemic) | Activity [8]: 48%; Activity [9]: 14%; Activity [10]: 34%; Relative potency [7]: 250; level, % of control [1]: 5.6%
– | – | – | – | CC[C@H](C)C(=O)O[C@H]1C[C@@H](C)C=C2C=C[C@H](C)[C@H](CC[C@@H]3C[C@@H](O)CC(=O)O3)[C@H]21 [LOVASTATIN] | Activity [11]: -18%; Activity [12]: 2%; Activity [6]: 25%; level, % of control [13]: 14%
300 | – | – | – | Cc1c(-c2ccc(F)cc2)c(CC[C@@H](O)C[C@@H](O)CC(=O)O)c(C(C)C)n1-c1ccccc1 [listing 1 of 2 here] | –
– | – | 2.5 nM | – | Cc1c(-c2ccc(F)cc2)c(CC[C@@H](O)C[C@@H](O)CC(=O)O)c(C(C)C)n1-c1ccccc1 [listing 2 of 2 here] | –
257 | – | 3 nM | – | CC(C)c1c(CC[C@@H](O)C[C@@H](O)CC(=O)O)c(-c2ccc(F)cc2)cn1-c1ccccc1 | –
